Experimental findings from ChEMBL document CHEMBL4014335, “Activation of Phenyl 4-(2-Oxo-3-alkylimidazolidin-1-yl)benzenesulfonates Prodrugs by CYP1A1 as New Antimitotics Targeting Breast Cancer Cells” (J Med Chem, 2017) are described below.

Each structure is given as a SMILES string. pIC50, pKi: −log10 of the molar value. Calls of active or inactive are those of the source. The calls are words filed in the database; no cut-off is given here.

The subject of data set [1] is HT-1080. The data set can be described thus: Antiproliferative activity against human wild type HT1080 cells after 72 hrs by SRB assay. The note with it: HT-1080, 72 h. The data set is classed as functional, cell-based. The method in brief:
(§1)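 SRB antiproliferative assay (modified NCI protocol). Cells seeded per well (SK-BR-3, MDA-MB-231, T47D, HT-1080, HT-1080 CYP1A1 and empty-vector: 3.0 x 10^3; MDA-MB-468: 5.0 x 10^3; MCF7: 7.5 x 10^3), preincubated 24 h. DMSO-solubilized drug added at 0.75 to 1.0 x 10^5 nM, then 72 h. Fixed with cold 10% TCA, stained with 0.1% sulforhodamine B, absorbance read at 530-565 nm. At least two experiments, triplicate cultures.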

Data set [2] deals with HT-1080. As to the kind of experiment: Antitumor activity against CYP1A1 transfected human HT1080 cells implanted in chicken chorioallantoic membrane assessed as tumor growth inhibition at 1 ug/egg, iv administered on day 11 post implantation measured on day 17. Type of data set: functional. An outline of the steps: (§2)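 Chick CAM tumor model using HT-1080 cells (wild-type or stably transfected with CYP1A1 or empty plasmid). Eggs incubated 10 d. On day 11, drug in DMSO (40 mM stock) was diluted in cremophor/EtOH/PBS (6.25/6.25/87.5), DMSO kept below 0.5%, and given iv in 100 µL to 10-12 eggs. Tumors excised on day 17 and wet-weighed. Two independent experiments (20-24 eggs); embryo deaths and toxicity recorded.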

Data set [3] deals with T1, Cytochrome P450 1A1 (Homo sapiens, UniProt P04798).
T1 sequence (P04798 whole entry): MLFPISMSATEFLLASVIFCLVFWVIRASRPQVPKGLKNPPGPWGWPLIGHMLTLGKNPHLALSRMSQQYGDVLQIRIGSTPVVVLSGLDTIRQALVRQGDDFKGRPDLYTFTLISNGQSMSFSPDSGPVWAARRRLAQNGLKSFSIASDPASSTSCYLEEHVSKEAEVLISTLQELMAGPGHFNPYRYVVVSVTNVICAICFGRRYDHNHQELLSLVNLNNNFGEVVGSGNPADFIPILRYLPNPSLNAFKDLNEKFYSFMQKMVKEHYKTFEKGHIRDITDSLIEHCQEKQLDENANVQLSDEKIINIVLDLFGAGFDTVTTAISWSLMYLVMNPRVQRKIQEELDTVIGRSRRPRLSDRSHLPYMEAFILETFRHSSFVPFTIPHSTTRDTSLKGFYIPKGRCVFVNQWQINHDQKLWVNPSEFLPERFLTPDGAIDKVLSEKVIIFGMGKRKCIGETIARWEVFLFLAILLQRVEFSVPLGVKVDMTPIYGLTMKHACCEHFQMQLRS
The data set can be described thus: Inhibition of human supersomes CYP1A1-mediated 7-ethoxyresorufin conversion to fluorescent resorufin preincubated with 7-ethoxyresorufin for 5 mins followed by addition of NADPH regenerating system measured for 15 mins by EROD assay. Type of data set: ADME. The method in brief: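 EROD assay with human CYP1A1 supersomes containing reductase, in potassium phosphate buffer. Drug final 32–31 600 nM and 7-ethoxyresorufin 94–3 000 nM, with 0.35% DMSO, preincubated 5 min at 37 °C. Reaction started with NADPH-regenerating system and 0.15 pmol CYP1A1 in 150 µL. Initial velocity taken from 1–5 min; Vmax and Km from Lineweaver-Burk plot.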

The target of data set [4] is T1, Cytochrome P450 1A1. The data set can be described thus: Prodrug activation assessed as human supersomes CYP1A1-mediated 3,4,5-trimethoxyphenyl 4-(2-oxoimidazolidin-1-yl)benzenesulfonate formation after 4 hrs by HPLC-MS analysis. Type of data set: ADME. The following applies: recombinant enzyme.
Data set [5] addresses T1, Cytochrome P450 1A1. The data set can be described thus: Prodrug activation assessed as time required for human supersomes CYP1A1-mediated 3,4,5-trimethoxyphenyl 4-(2-oxoimidazolidin-1-yl)benzenesulfonate formation after 4 hrs by HPLC-MS analysis. Type of data set: ADME. The following applies: recombinant enzyme.
Data set [6] in a line: Selectivity ratio of IC50 for ER/PR/HER2 deficient human MDA-MB-231 cells to IC50 for ER/PR deficient and HER2 expressing human SKBR3 cells. The data set is classed as functional. An outline of the steps: (§3)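 Ratio is IC50 in reference line over IC50 in sensitive line. […] Cells in DMEM with 5% calf serum at 37 °C. At least two experiments, triplicate cultures; assay accepted when relative SD < 10%.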

Data set [7] has as its system HT-1080. The data set can be described thus: Antitumor activity against empty plasmid transfected human HT1080 cells implanted in chicken chorioallantoic membrane assessed as tumor growth inhibition at 1 ug/egg, iv administered on day 11 post implantation measured on day 17. Type of data set: functional. The method in brief:
as §2

Data set [8] has as its system HT-1080. The data set can be described thus: Selectivity ratio of IC50 for HT1080 cells transfected with pCMV6-AC empty plasmid to IC50 for human HT1080 cells transfected with CYP1A1. Type of data set: functional. The method in brief: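 Ratio is IC50 (HT-1080 empty vector) over IC50 (HT-1080 CYP1A1). Both lines stably transfected (pCMV6-AC plasmids) and kept under G418 selection, seeded at 3.0 x 10^3 cells. IC50s from SRB antiproliferative assay.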

Data set [9] is described as follows: Selectivity ratio of IC50 for ER/PR/HER2 deficient human MDA-MB-231 cells to IC50 for human MCF7 cells. The data set is classed as functional. An outline of the steps: as §3
Data set [10] concerns HT-1080. The data set can be described thus: Antitumor activity against human HT1080 cells implanted in chicken chorioallantoic membrane assessed as tumor growth inhibition at 1 ug/egg, iv administered on day 11 post implantation measured on day 17. Type of data set: functional. An outline of the steps:
as §2

The subject of data set [11] is MDA-MB-468. The data set can be described thus: Cytotoxicity against human MDA-MB-468 cells after 72 hrs in presence of CYP1A1 inhibitor capsaicin by SRB assay. Type of data set: functional, cell-based. An outline of the steps:
(§4)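 MDA-MB-468 cells co-incubated for 72 h with drug plus a subtoxic concentration of a CYP inhibitor. Viability read by SRB assay: TCA fixation, sulforhodamine B staining, absorbance at 530-565 nm.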

Data set [12] relates to MCF7. As to the kind of experiment: Antiproliferative activity against human MCF7 cells after 72 hrs by SRB assay. The data set is classed as functional, cell-based. The following applies: MCF7, 72 h. An outline of the steps: as §1
A further data set deals with T47D. The data set can be described thus: Antiproliferative activity against ER/PR/HER2 expressing human T47D cells after 72 hrs by SRB assay. Type of data set: functional, cell-based. An outline of the steps:
as §1

The subject of data set [13] is MDA-MB-468. As to the kind of experiment: Antiproliferative activity against ER/PR/HER2 deficient human MDA-MB-468 cells after 72 hrs by SRB assay. The following applies: MDA-MB-468, 72 h. Type of data set: functional, cell-based. The method in brief:
as §1

Data set [14] has as its system MDA-MB-468. As to the kind of experiment: Cytotoxicity against human MDA-MB-468 cells after 72 hrs in presence of CYP1A1 inhibitor alpha-naphthoflavone by SRB assay. Type of data set: functional, cell-based. The method in brief:
as §4

The subject of the next data set is SK-BR-3. The data set can be described thus: Antiproliferative activity against ER/PR deficient and HER2 expressing human SKBR3 cells after 72 hrs by SRB assay. Type of data set: functional, cell-based. The following applies: SK-BR-3, 72 h. An outline of the steps: as §1
For data set [15], the system named is HT-1080. As to the kind of experiment: Antiproliferative activity against human HT1080 cells transfected with pCMV6-AC empty plasmid after 72 hrs by SRB assay. The data set is classed as functional, cell-based. The following applies: HT-1080, 72 h. The method in brief: as §1
Data set [16] has as its system HT-1080. The data set can be described thus: Antiproliferative activity against human HT1080 cells transfected with CYP1A1 after 72 hrs by SRB assay. The data set is classed as functional, cell-based. The note with it: HT-1080, 72 h. An outline of the steps:
as §1

For another data set, the system named is MDA-MB-231. As to the kind of experiment: Antiproliferative activity against ER/PR/HER2 deficient human MDA-MB-231 cells after 72 hrs by SRB assay. Type of data set: functional, cell-based. The following applies: MDA-MB-231, 72 h. The method in brief: as §1
A short description of data set [17]: Selectivity ratio of IC50 for ER/PR/HER2 deficient human MDA-MB-231 cells to IC50 for ER/PR/HER2 expressing human T47D cells. Type of data set: functional. The method in brief: as §3
In data set [18] the test system is MCF7. The data set can be described thus: Cell cycle arrest in human MCF7 cells assessed as accumulation at G0/G1 phase at 50 nM after 24 hrs by DAPI-staining based FACS analysis (reference value: 65.5%). Type of data set: functional.
Data set [19] in a line: Selectivity ratio of IC50 for ER/PR/HER2 deficient human MDA-MB-231 cells to IC50 for ER/PR/HER2 deficient human MDA-MB-468 cells. The data set is classed as functional. The method in brief:
as §3

Regarding `CCCCN1CCN(c2ccc(S(=O)(=O)Oc3cc(OC)c(OC)c(OC)c3)cc2)C1=O`, the negative-log IC50 (pIC50) is 5.26 in the data set with HT-1080 [1]; 8.26 with MCF7 [12]; 7.70 with T47D; 8.00 with MDA-MB-468 [13]; 8.70 in the data set on SK-BR-3; 4.33 in the data set with HT-1080 [15]. The pIC50 with HT-1080 [16] was 7.89; with MDA-MB-231, 5.22. Moreover, the TGI was 49% with HT-1080 [2] and 15% in the data set on HT-1080 [10]. Also, the pKi at Cytochrome P450 1A1 [3] (read-out: Ki) was 6.27. Further, on Cytochrome P450 1A1 [4], the Drug metabolism entry was “Metabolite_Detected”. In addition, the Time on Cytochrome P450 1A1 [5] came out at 30 min. The “Ratio IC50” value came to 3000 in data set [6]; 3600 with HT-1080 [8]; 1100 in data set [9]; 300 in [17]; 590 in [19]. Further, the TGI entry in the data set with HT-1080 [7] is “inactive”. Besides, the outcome in the data set on MDA-MB-468 [11] and in the data set with MDA-MB-468 [14] was inactive. Besides, the Activity in the data set with MCF7 [18] stood at 3.7%.

`COc1cc(OS(=O)(=O)c2ccc(N3CCNC3=O)cc2)cc(OC)c1OC`: the negative logarithm of the IC50 (pIC50) in the data set with HT-1080 [1] was 8.44; in the data set on MCF7 [12] it was 8.51; in the data set on T47D it was 8.21; in the data set with MDA-MB-468 [13], 8.34; in the data set with SK-BR-3, 8.51; in the data set with HT-1080 [15] it was 8.48. Moreover, the pIC50 with HT-1080 [16] was 8.77; in the data set on MDA-MB-231, 8.19. The results for the TGI in the data set with HT-1080 [2], with HT-1080 [7] and in the data set on HT-1080 [10] were 32%, 21% and 51%, respectively. In addition, the Ki entry at Cytochrome P450 1A1 [3] was “Not Active”. Further, the “Ratio IC50” value is recorded as 2.1 in data set [6]; 1.9 in the data set on HT-1080 [8]; 2.1 in [9]; 1 in data set [17]; 1.4 in data set [19].
